Assay results taken from ChEMBL document CHEMBL3414569, “Amino acid modified xanthone derivatives: novel, highly promising membrane-active antimicrobials for multidrug-resistant Gram-positive bacterial infections” (J Med Chem, 2015).
In brackets after ≈: the same amount, converted by molar mass. Activity calls are given as the source filed them.

Tests used:
Staphylococcus aureus [1] = test: Antimicrobial activity against Staphylococcus aureus DM4001 by broth macrodilution method; format: functional
In short: (§1)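 Broth macrodilution MIC in Mueller Hinton broth following CLSI guidelines. Inoculum was prepared by direct colony suspension from an 18−20 h tryptic soy agar plate.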

Staphylococcus aureus [2] = test: Antimicrobial activity against methicillin resistant Staphylococcus aureus DM21455 by broth macrodilution method; format: functional; in short: as §1
Staphylococcus aureus [3] = test: Antimicrobial activity against methicillin resistant Staphylococcus aureus DM09809R by broth macrodilution method; format: functional; in short: as §1
Bacillus cereus = test: Antimicrobial activity against Bacillus cereus ATCC 11778 by broth macrodilution method; format: functional
In short: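 CLSI broth macrodilution in Mueller Hinton broth. Inoculum was made by direct colony suspension from colonies on an 18−20 h tryptic soy agar plate. The value is the MIC.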

[4] = Induction of hemolysis in New Zealand white rabbit RBC after 1 hr; format: cell-based, Oryctolagus cuniculus, Erythrocyte; details: New Zealand white, red blood cells (RBC)
In short: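 Fresh red blood cells isolated from New Zealand white rabbits. Lysis measured over a compound concentration series; HC50 taken as the concentration lysing 50% of RBCs.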

[5] = Retention time of the compound; format: physicochemical
In short: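 Reverse-phase HPLC of 20 μL injections of a 10 μg/mL sample at 1 mL/min. Gradient: 5−55% ACN over 5 min, then 55−95% over 15 min.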

[6] = Selectivity index, ratio of HC50 for induction of hemolysis in New Zealand white rabbit RBC to MIC for Staphylococcus aureus DM4001
[7] = Selectivity index, ratio of HC50 for induction of hemolysis in New Zealand white rabbit RBC to MIC for Staphylococcus aureus DM21455
[8] = Selectivity index, ratio of HC50 for induction of hemolysis in New Zealand white rabbit RBC to MIC for Staphylococcus aureus DM09809R
[9] = Selectivity index, ratio of HC50 for induction of hemolysis in New Zealand white rabbit RBC to MIC for Bacillus cereus ATCC 11778
Staphylococcus aureus [10] = test: Antimicrobial activity against methicillin sensitive Staphylococcus aureus isolates by broth macrodilution method; format: functional
Staphylococcus aureus [11] = test: Antimicrobial activity against vancomycin-intermediate sensitive Staphylococcus aureus isolates by broth macrodilution method; format: functional
Staphylococcus aureus [12] = test: Antimicrobial activity against methicillin resistant Staphylococcus aureus isolates by broth macrodilution method; format: functional
Staphylococcus aureus [13] = test: Antimicrobial activity against epidemic methicillin resistant Staphylococcus aureus isolates by broth macrodilution method; format: functional
Staphylococcus aureus [14] = test: Antimicrobial activity against multidrug resistant Staphylococcus aureus isolates by broth macrodilution method; format: functional
[15] = test system: Staphylococcus epidermidis; test: Antimicrobial activity against Staphylococcus epidermidis isolates by broth macrodilution method; format: functional
Enterococcus [16] = test: Antimicrobial activity against vancomycin-sensitive Enterococcus isolates by broth macrodilution method; format: functional
Enterococcus [17] = test: Antimicrobial activity against vancomycin-resistant Enterococcus isolates by broth macrodilution method; format: functional
Streptococcus = test: Antimicrobial activity against Streptococcus isolates by broth macrodilution method; format: functional
Corynebacterium jeikeium = test: Antimicrobial activity against Corynebacterium jeikeium isolates by broth macrodilution method; format: functional
Listeria monocytogenes = test: Antimicrobial activity against Listeria monocytogenes isolates by broth macrodilution method; format: functional
Staphylococcus aureus [18] = test: Antimicrobial activity against Staphylococcus aureus ATCC 29213 by broth macrodilution method; format: functional; in short: as §1
Lipid bilayer [19] = test: Induction of vesicle leakage in DOPE/DOPG large unilamellar vesicles assessed as calcein release at 1/16 compound to lipid ratio by fluorescence assay; format: functional
In short: (§2)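 100 nm LUVs (DOPE/DOPG 75/25 or DOPC) made by film hydration in 80 mM calcein, 50 mM HEPES, 100 mM NaCl, 0.3 mM EDTA, pH 7.4. Then 7 freeze–thaw cycles, 15 extrusions and Sephadex G-50 clean-up. Compound added from DMF (<0.2%) at 50 μM final phospholipid. Fluorescence read at ex 490/em 520 nm for 30 min; 0.1% Triton X-100 set 100% lysis; three independent experiments.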

Staphylococcus aureus [20] = test: Antimicrobial activity against Staphylococcus aureus ATCC 29213 at 0.5 times MIC measured after 17 passages by multistep passage drug resistance selection study relative to wild type Staphylococcus aureus ATCC 29213 before passage; format: functional
In short: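 Multipassage selection in S. aureus ATCC29213 across an eight-concentration dilution series. Growth was read after 20−22 h. Bacteria growing at 0.5 × MIC were repassaged into a fresh series, 17 passages in total. Resistance was defined as a more than 4-fold rise over the initial MIC.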

Lipid bilayer [21] = test: Induction of vesicle leakage in DOPC large unilamellar vesicles assessed as calcein release at 1/16 compound to lipid ratio by fluorescence assay; format: functional; in short: as §2
Lipid bilayer [22] = test: Induction of vesicle leakage in DOPE/DOPG large unilamellar vesicles assessed as calcein release at 1/32 compound to lipid ratio by fluorescence assay; format: functional; in short: as §2
Lipid bilayer [23] = test: Induction of vesicle leakage in DOPE/DOPG large unilamellar vesicles assessed as calcein release at 1/64 compound to lipid ratio by fluorescence assay; format: functional; in short: as §2
Staphylococcus aureus [24] = test: Antimicrobial activity against teicoplanin intermediate resistant Staphylococcus aureus isolates by broth macrodilution method; format: functional
Staphylococcus aureus [25] = test: Antimicrobial activity against methicillin resistant Staphylococcus aureus DM21455 in absence of 4% BSA by broth macrodilution method; format: functional; in short: as §1
Staphylococcus aureus [26] = test: Antimicrobial activity against methicillin resistant Staphylococcus aureus DM21455 in presence of 4% BSA by broth macrodilution method; format: functional
In short: (§3)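 MIC by CLSI broth macrodilution in Mueller Hinton broth, with BSA added to the bacterial suspension at a final 4% w/v. Inoculum was made by direct colony suspension from an 18−20 h tryptic soy agar plate.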

Staphylococcus aureus [27] = test: Antimicrobial activity against Staphylococcus aureus ATCC 29213 in absence of 4% BSA by broth macrodilution method; format: functional; in short: as §1
Staphylococcus aureus [28] = test: Antimicrobial activity against Staphylococcus aureus ATCC 29213 in presence of 4% BSA by broth macrodilution method; format: functional; in short: as §3
Mus musculus [29] = test: Toxicity in C57BL6 mouse eye assessed as induction of toxicity related clinical signs at 3 mg/ml applied topically 5 times/day for 4 days; format: organism-based; details: in vivo, topical_or_ocular, 96 h
In short: (§4)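 Three healthy wild-type C57BL6 mice (6−8 weeks) per treatment received 0.5, 1 or 3 mg/mL compound in 10 mM PBS. Applied topically to the eye 5 times/day for 4 days. Corneal clarity checked daily through day 4 by slit-lamp biomicroscopy; histological sections also inspected.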

Mus musculus [30] = test: Toxicity in C57BL6 mouse eye assessed as effect on corneal clarity at 3 mg/ml applied topically 5 times/day for 4 days by slit lamp biomicroscopy; format: organism-based, Cornea; details: in vivo, topical_or_ocular, 96 h; in short: as §4
Mus musculus [31] = test: Toxicity in C57BL6 mouse eye assessed as effect on wound closure at 3 mg/ml applied topically 5 times/day for 4 days by slit lamp biomicroscopy; format: organism-based; details: in vivo, topical_or_ocular, 96 h
Mus musculus [32] = test: Toxicity in C57BL6 mouse eye assessed as inflammatory response at 3 mg/ml applied topically 5 times/day for 4 days by slit lamp biomicroscopy; format: organism-based; details: in vivo, topical_or_ocular, 96 h; in short: as §4
Staphylococcus aureus [33] = test: Antimicrobial activity against Staphylococcus aureus ATCC 29213 infected in mouse cornea infection model assessed as reduction in viable bacterial count at 0.3% solution applied topically 5 times/day dosed 1 day after infection relative to control; format: functional
In short: (§5)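 Mouse cornea given three superficial 1 mm scratches on one eye under ketamine/xylazine, then 10 μL of S. aureus ATCC 29213 suspension (1 × 10^8 CFU/mL in USP phosphate buffer) applied topically. Treated topically 5 times/day from day 1 postinfection; PBS negative control; 4 mice/group killed on days 1, 2 and 3. Corneas homogenized in 0.9% NaCl with 0.25% BSA, plated in duplicate on TSA (48 h, 35 °C); log10 CFU/cornea.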

Lipid bilayer [34] = test: Induction of vesicle leakage in DOPC large unilamellar vesicles assessed as calcein release at 1/64 compound to lipid ratio by fluorescence assay
Staphylococcus aureus [35] = test: Antimicrobial activity against Staphylococcus aureus ATCC 29213 infected in mouse cornea infection model assessed as reduction in viable bacterial count at 0.02% solution applied topically 5 times/day dosed 1 day after infection relative to control; format: functional; in short: as §5

Compound: COC(=O)C(CCCNC(=N)N)NC(=O)C(CCCNC(=N)N)NC(=O)COc1cc2oc3cc(OCC(=O)NC(CCCNC(=N)N)C(=O)NC(CCCNC(=N)N)C(=O)OC)c(OC)c(CC=C(C)C)c3c(=O)c2c(O)c1CC=C(C)C (stereo not drawn)
- MIC (Staphylococcus aureus [1]): 0.5 µg/mL (≈ 0.424 µM)
- MIC (Staphylococcus aureus [2]): 2 µg/mL (≈ 1.7 µM)
- MIC (Staphylococcus aureus [3]): 3 µg/mL (≈ 2.54 µM)
- MIC (Bacillus cereus): 3 µg/mL (≈ 2.54 µM)
- HC50 at 1 h [4]: 277 µg/mL
- Retention_time [5]: 6.49 min
- Selectivity Index [6]: 92
- Selectivity Index [7]: 92
- Selectivity Index [8]: 92
- Selectivity Index [9]: 92
- MIC (Staphylococcus aureus [10]): 2 µg/mL (≈ 1.7 µM)
- MIC (Staphylococcus aureus [11]): 2 µg/mL (≈ 1.7 µM)
- MIC (Staphylococcus aureus [12]): 2 µg/mL (≈ 1.7 µM)
- MIC (Staphylococcus aureus [13]): 2 µg/mL (≈ 1.7 µM)
- MIC (Staphylococcus aureus [14]): 2 µg/mL (≈ 1.7 µM)
- MIC [15]: 2 µg/mL (≈ 1.7 µM)
- MIC (Enterococcus [16]): 2 µg/mL (≈ 1.7 µM)
- MIC (Enterococcus [17]): 1 µg/mL (≈ 0.848 µM)
- MIC (Streptococcus): 2 µg/mL (≈ 1.7 µM)
- MIC (Corynebacterium jeikeium): 2 µg/mL (≈ 1.7 µM)
- MIC (Listeria monocytogenes): 2 µg/mL (≈ 1.7 µM)
- MIC (Staphylococcus aureus [18]): 2 µg/mL (≈ 1.7 µM)
- Activity (Lipid bilayer [19]): 99.2%
- Activity (Staphylococcus aureus [20]): Active
- Activity (Lipid bilayer [21]): < 15%
- Activity (Lipid bilayer [22]): 67.9%
- Activity (Lipid bilayer [23]): 24.6%
- MIC (Staphylococcus aureus [24]): 2 µg/mL (≈ 1.7 µM)
- MIC (Staphylococcus aureus [25]): 1.56 µg/mL (≈ 1.32 µM)
- MIC (Staphylococcus aureus [26]): 12.5 µg/mL
- MIC (Staphylococcus aureus [27]): 3.12 µg/mL (≈ 2.65 µM)
- MIC (Staphylococcus aureus [28]): 12.5 µg/mL
- Activity (Mus musculus [29]): Non-toxic
- Activity (Mus musculus [30]): Non-toxic
- Activity (Mus musculus [31]): Non-toxic
- Activity (Mus musculus [32]): Non-toxic
- inhibition (INH) (Staphylococcus aureus [33]): 99.9%
- Activity (Lipid bilayer [34]): < 15%

Compound: CCN(CC)CCCCOc1cc2oc3cc(OCCCCN(CC)CC)c(OC)c(CC=C(C)C)c3c(=O)c2c(O)c1CC=C(C)C
- MIC (Staphylococcus aureus [1]): 2 µg/mL (≈ 3.01 µM)
- MIC (Staphylococcus aureus [2]): 0.5 µg/mL (≈ 0.752 µM)
- MIC (Staphylococcus aureus [3]): 2 µg/mL (≈ 3.01 µM)
- MIC (Bacillus cereus): 3 µg/mL (≈ 4.51 µM)
- HC50 at 1 h [4]: 20 µg/mL
- Selectivity Index [6]: 7
- Selectivity Index [7]: 7
- Selectivity Index [8]: 7
- Selectivity Index [9]: 7
- Ratio (Staphylococcus aureus [35]): <1
